According to ChEMBL document CHEMBL1165887, “Structure-activity relationships of monomeric C2-aryl pyrrolo[2,1-c][1,4]benzodiazepine (PBD) antitumor agents” (J Med Chem, 2010):

What was measured:
[1] = Growth inhibition of human NCI60 cells after 48 hrs by SRB assay; type: functional; conditions: NCI60, 48 h; for CC50: read-out: LC50 (the source's name)
[2] = tested on: K562; experiment: Cytotoxicity against human K562 cells after 96 hrs by alamar blue assay; type: functional, cell-based; conditions: K562, 96 h
In short: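 K562 cells kept in RPMI with 10% fetal calf serum and 2 mM glutamine, seeded at 10⁴ cells/mL. Compounds serially diluted in DMSO and added in triplicate; exposure 96 h at 37 °C, 5% CO₂. Alamar Blue (1 μM final) then added for a further 4 h; read by fluorescence emission at 580-620 nm.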

SMILES	GI50 [1] [nM]	TGI [1] [nM]	CC50 [1] [µM]	IC50 [2] [nM]
COc1cc2c(cc1OC)C(=O)N1C=C(c3cccc4c3oc3ccccc34)C[C@H]1C=N2	49	210	2.82	162
COc1cc2c(cc1OC)C(=O)N1C=C(c3cc4ccccc4o3)C[C@H]1C=N2	6	50	0.44	10.8
COc1cc2c(cc1OC)C(=O)N1C=C(/C=C/c3ccc(Cl)cc3)C[C@H]1C=N2	5	20	1	15.4
COc1cc2c(cc1OC)C(=O)N1C=C(c3c(OC)cccc3OC)C[C@H]1C=N2	110	1100	11.7	61
COc1cc2c(cc1OC)C(=O)N1C=C(c3ccncc3)C[C@H]1C=N2	18	600	26.9	28.7
COC(=O)c1cccc(C2=CN3C(=O)c4cc(OC)c(OC)cc4N=C[C@@H]3C2)c1	5	40	7.58	12.4
COc1cc2c(cc1OC)C(=O)N1C=C(c3cccc(OC(F)(F)F)c3)C[C@H]1C=N2	6	180	7.24	76.5
C=CC1=CN2C(=O)c3cc(OC)c(OC)cc3N=C[C@@H]2C1	78	1230	30.2	2.7
COc1cc2c(cc1OC)C(=O)N1C=C(c3cccc4ccccc34)C[C@H]1C=N2	138	950	13.9	572
COc1cc2c(cc1OC)C(=O)N1C=C(c3ccc4ccccc4c3)C[C@H]1[C@H](S(=O)(=O)O)N2	2	20	0.0454	1.8
COc1cc2c(cc1OC)C(=O)N1C=CC[C@H]1C=N2	1350	8130	60.2	14.4
COc1cc2c(cc1OC)C(=O)N1C=C(c3ccc(N4CCOCC4)cc3)C[C@H]1C=N2	5	160	13.2	8.8
COc1cc2c(cc1OC)C(=O)N1C=C(c3cc4ccccc4s3)C[C@H]1C=N2	5	90	0.54	26.7
COc1cc2c(cc1OC)C(=O)N1C=C(c3ccc(C(=O)NCCN(C)C)cc3)C[C@H]1C=N2	19	90	3.89	114
COc1cccc(C2=CN3C(=O)c4cc(OC)c(OC)cc4N[C@@H](S(=O)(=O)O)[C@@H]3C2)c1	5	70	0.0004	7.1
COc1cc2c(cc1OC)C(=O)N1C=C(c3ccc(F)cc3)C[C@H]1[C@H](S(=O)(=O)O)N2	5	40	0.0016	16.3
COc1cc2c(cc1OC)C(=O)N1C=C(c3ccccc3)C[C@H]1[C@H](S(=O)(=O)O)N2	54	430	0.0025	16.5
COc1cc2c(cc1OC)C(=O)N1C=C(c3ccc4ncccc4c3)C[C@H]1[C@H](S(=O)(=O)O)N2	0.2	4	0.0014	1.3
COc1ccc2cc(C3=CN4C(=O)c5cc(OC)c(OC)cc5N=C[C@@H]4C3)ccc2c1	0.9	7	0.27	2.3
COc1cc2c(cc1OC)C(=O)N1C=C(c3ccc(C(=O)O)cc3)C[C@H]1C=N2	13200	23400	25.1	> 1000
COc1cc2c(cc1OC)C(=O)N1C=C(c3ccc(C(=O)NCCCN(C)C)cc3)C[C@H]1C=N2	58	830	35.5	165
CCOc1ccc2cc(C3=CN4C(=O)c5cc(OC)c(OC)cc5N=C[C@@H]4C3)ccc2c1	2	20	1.95	12.6
COc1cc2c(cc1OC)C(=O)N1C=C(c3cccc(C#N)c3)C[C@H]1C=N2	4	560	16.2	15.1
COc1cc2c(cc1OC)C(=O)N1C=C(c3c(F)cccc3F)C[C@H]1C=N2	25	330	4.36	7.1
COc1cc2c(cc1OC)C(=O)N1C=C(c3cccc(N)c3)C[C@H]1C=N2	4	50	5.89	59.5
COc1cc2c(cc1OC)C(=O)N1C=C(c3ccc(OCCCN(C)C)cn3)C[C@H]1C=N2	4	60	4.07	9.4
COc1cc2c(cc1OC)C(=O)N1C=C(c3cccc(F)c3)C[C@H]1C=N2	3	50	16.6	6.4

SMILES	GI50 [1] [nM]	TGI [1] [nM]	CC50 [1] [µM]	IC50 [2] [nM]
COc1cc2c(cc1OC)C(=O)N1C=C(c3cccnc3)C[C@H]1C=N2	5	70	17	18.2
COc1cc2c(cc1OC)C(=O)N1C=C(/C=C/c3ccc(C)cc3)C[C@H]1C=N2	2	50	0.44	41.1
COc1cc2c(cc1OC)C(=O)N1C=C(c3cccc(C(F)(F)F)c3)C[C@H]1C=N2	6	30	1.35	46.8
COc1cc2c(cc1OC)C(=O)N1C=C(c3ccc(C(=O)NCCO)cc3)C[C@H]1C=N2	158	1860	12.6	161
COc1cc2c(cc1OC)C(=O)N1C=C(c3ccccc3C(F)(F)F)C[C@H]1C=N2	16	160	4.36	258
COc1cc2c(cc1OC)C(=O)N1C=C(c3ccc4ccc5cccc6ccc3c4c56)C[C@H]1C=N2	398	1440	10.7	86.2
COc1cc2c(cc1OC)C(=O)N1C=C(c3cccc(Cl)c3)C[C@H]1C=N2	17	100	0.54	19.4
COc1cc2c(cc1OC)C(=O)N1C=C(c3cccc4c3Sc3ccccc3S4)C[C@H]1C=N2	501	1740	8.91	> 1000
COc1ccc([C@H]2C[C@H]3C=Nc4cc(OC)c(OC)cc4C(=O)N3C2)cc1	9770	43600	91.2	> 1000
COc1cc2c(cc1OC)C(=O)N1C=C(/C=C/c3ccc(C(F)(F)F)cc3)C[C@H]1C=N2	3	20	1.1	31.2
COc1cc2c(cc1OC)C(=O)N1C=C(/C=C/c3ccc(F)cc3)C[C@H]1C=N2	5	10	1.1	0.13
COc1cc2c(cc1OC)C(=O)N1C=C(c3ccc(C(N)=O)cc3)C[C@H]1C=N2	9	460	13.8	15.6
COc1cc2c(cc1OC)C(=O)N1C=C(c3cnn(C)c3)C[C@H]1C=N2	3	50	5.37	12.2
COc1cc2c(cc1OC)C(=O)N1C=C(c3ccc(C(=O)N4CCN(C)CC4)cc3)C[C@H]1C=N2	15	710	13.8	59.5
COc1cc2c(cc1OC)C(=O)N1C=C(c3ccc(Cl)c(Cl)c3)C[C@H]1C=N2	3	50	3.02	106
COc1cc2c(cc1OC)C(=O)N1C=C(c3ccc4[nH]ccc4c3)C[C@H]1C=N2	5	40	7.08	12.6
COc1cc2c(cc1OC)C(=O)N1C=C(c3ccc(O)cc3)C[C@H]1C=N2	2	80	3.39	10.3
COc1cc2c(cc1OC)C(=O)N1C=C(c3ccc(N4CCN(C)CC4)cc3)C[C@H]1C=N2	5	80	8.32	0.63
COc1cc2c(cc1OC)C(=O)N1C=C(/C=C/c3ccccc3)C[C@H]1C=N2	4	20	1.58	0.1
COc1cc2c(cc1OC)C(=O)N1C=C(c3ccc([N+](=O)[O-])cc3)C[C@H]1C=N2	4	70	6.92	13.1
COc1cc2c(cc1OC)C(=O)N1C=C(c3ccc(C(C)(C)C)cc3)C[C@H]1[C@H](S(=O)(=O)O)N2	8	50	0.0478	70
COc1cc2c(cc1OC)C(=O)N1C=C(c3cccc(C(=O)O)c3)C[C@H]1C=N2				> 1000
COc1cc2c(cc1OC)C(=O)N1C=C(c3cccc(C)c3)C[C@H]1C=N2	5	70	7.58	9.5
COc1cc2c(cc1OC)C(=O)N1C=C(c3cccc(C(=O)NCCCN(C)C)c3)C[C@H]1C=N2	102	850	14.1	273
COc1cc2c(cc1OC)C(=O)N1C=C(c3cn[nH]c3)C[C@H]1C=N2	12	270	6.46	20.1
COc1cc2c(cc1OC)C(=O)N1C=C(c3ccc(Br)cc3)C[C@H]1C=N2				237
COc1cc2c(cc1OC)C(=O)N1CCC[C@H]1C=N2	2140	19000	57.5	488
